In ChEMBL document CHEMBL1125232, “Synthesis and biological activity of bay-region metabolites of a cyclopenta-fused polycyclic aromatic hydrocarbon: benz[j]aceanthrylene” (1991):

Legend:
Assay type in all cases: functional, Salmonella enterica subsp. enterica serovar Typhimurium
Salmonella typhimurium [1] = experiment: (§1) Mutagenicity determined by Ames assay in Salmonella Typhimurium strain TA98, with metabolic activation by Aroclor 1254 induced rat liver S9 at a dose of 0.5 ug/plate
Method in brief: (§2)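 Ames plate incorporation assay, modified per Claxton, in TA98. Compounds dissolved in DMSO. Each plate received 0.8 mg S9 protein from livers of Aroclor 1254-treated male rats, plus NADPH-generating cofactors. Each dose was run in duplicate on two or three separate occasions. Values are mean His+ revertants/plate.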

Salmonella typhimurium [2] = experiment: (§3) Mutagenicity determined by Ames assay in Salmonella Typhimurium strain TA98, with metabolic activation by Aroclor 1254 induced rat liver S9 at a dose of 1.0 ug/plate; method in brief: as §2
Salmonella typhimurium [3] = experiment: (§4) Mutagenicity determined by Ames assay in Salmonella Typhimurium strain TA98, with metabolic activation by Aroclor 1254 induced rat liver S9 at a dose of 10 ug/plate; method in brief: as §2
Salmonella typhimurium [4] = experiment: (§5) Mutagenicity determined by Ames assay in Salmonella Typhimurium strain TA98, with metabolic activation by Aroclor 1254 induced rat liver S9 at a dose of 20 ug/plate; method in brief: as §2
Salmonella typhimurium [5] = experiment: (§6) Mutagenicity determined by Ames assay in Salmonella Typhimurium strain TA98, with metabolic activation by Aroclor 1254 induced rat liver S9 at a dose of 5 ug/plate; method in brief: as §2
Salmonella typhimurium [6] = experiment: Mutagenicity determined by Ames assay in Salmonella Typhimurium strain TA98, without metabolic activation by Aroclor 1254 induced rat liver S9 at a dose of 0.5 ug/plate; design: unit: revertants/plate
Method in brief: (§7)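 Ames plate incorporation assay in TA98, modified per Claxton, with no S9 or cofactors added. Test compounds were given from DMSO solution. Each dose level was plated in duplicate on two or three separate occasions. Read-out is mean His+ revertants/plate.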

Salmonella typhimurium [7] = experiment: (§8) Mutagenicity determined by Ames assay in Salmonella Typhimurium strain TA98, without metabolic activation by Aroclor 1254 induced rat liver S9 at a dose of 1.0 ug/plate; method in brief: as §7
Salmonella typhimurium [8] = experiment: (§9) Mutagenicity determined by Ames assay in Salmonella Typhimurium strain TA98, without metabolic activation by Aroclor 1254 induced rat liver S9 at a dose of 10 ug/plate; method in brief: as §7
Salmonella typhimurium [9] = experiment: (§10) Mutagenicity determined by Ames assay in Salmonella Typhimurium strain TA98, without metabolic activation by Aroclor 1254 induced rat liver S9 at a dose of 20 ug/plate; method in brief: as §7
Salmonella typhimurium [10] = experiment: (§11) Mutagenicity determined by Ames assay in Salmonella Typhimurium strain TA98, without metabolic activation by Aroclor 1254 induced rat liver S9 at a dose of 5 ug/plate; method in brief: as §7
Salmonella typhimurium [11] = experiment: (§12) Specific mutagenicity in the absence of protein S9, was expressed as His+ revertants/nmol, calculated by least-square linear regression.
Method in brief: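 Ames plate incorporation assay in TA98 without S9; compounds in DMSO; doses in duplicate on two or three occasions. His+ revertants/nmol from least-squares linear regression of the linear part of the dose-response curve, up to 10 µg/plate for most compounds and to 5 or 20 µg/plate for others.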

Salmonella typhimurium [12] = experiment: (§13) Specific mutagenicity in the presence of protein S9, was expressed as His+ revertants/nmol, calculated by least-square linear regression.
Method in brief: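 Ames plate incorporation assay in TA98 with 0.8 mg Aroclor 1254-induced male rat liver S9 protein per plate plus NADPH-generating cofactors; compounds in DMSO; doses in duplicate on two or three occasions. His+ revertants/nmol from least-squares linear regression of the dose-response curve's linear part, up to 10 µg/plate.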

Salmonella typhimurium [13] = experiment: as §3; remark: listed apart in the source
Method in brief: (§14)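 Ames plate incorporation test following Claxton's modification, with compounds dissolved in DMSO. Each plate received 0.8 mg S9 protein from livers of Aroclor 1254-treated male rats plus NADPH-generating cofactors. Each dose was plated in duplicate on two or three separate occasions, and the value is the mean His⁺ revertants/plate. The positive control was 2-anthramine at 0.5 μg/plate, with DMSO as the solvent control.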

Salmonella typhimurium [14] = experiment: as §5; method in brief: as §14; remark: listed apart in the source
Salmonella typhimurium [15] = experiment: as §6; method in brief: as §14; remark: listed apart in the source
Salmonella typhimurium [16] = experiment: as §8; remark: listed apart in the source
Method in brief: (§15)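 Ames plate incorporation test following Claxton's modification, run without S9, with compounds dissolved in DMSO. Each dose was plated in duplicate on two or three separate occasions, and the value is the mean His⁺ revertants/plate. The positive control was 2-nitrofluorene at 3 μg/plate, with DMSO as the solvent control.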

Salmonella typhimurium [17] = experiment: as §9; method in brief: as §15; remark: listed apart in the source
Salmonella typhimurium [18] = experiment: as §12; remark: listed apart in the source
Method in brief: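 Calculated as His⁺ revertants/nmol by least-squares linear regression over the linear portion of the no-S9 plate-incorporation dose–response (DMSO solutions, duplicate plates, two or three occasions). The fit ran to 10 μg/plate for most compounds, but for two compounds it ran to 5 or 20 μg/plate.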

Salmonella typhimurium [19] = experiment: as §13; remark: listed apart in the source
Method in brief: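 Calculated as His⁺ revertants/nmol by least-squares linear regression over the linear portion of the dose–response to 10 μg/plate. Plates received 0.8 mg Aroclor 1254-induced male rat liver S9 protein with NADPH-generating cofactors. Compounds were dissolved in DMSO and plated in duplicate on two or three occasions.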

Salmonella typhimurium [20] = experiment: as §1; method in brief: as §14; remark: listed apart in the source
Salmonella typhimurium [21] = experiment: as §10; method in brief: as §15; remark: listed apart in the source
Salmonella typhimurium [22] = experiment: as §11; method in brief: as §15; remark: listed apart in the source
Salmonella typhimurium [23] = experiment: as §4; method in brief: as §14; remark: listed apart in the source

C1=CC2OC2c2ccc3c4c5c(cccc5cc3c21)C=C4 (stereo not drawn)
Mutagenicity (Salmonella typhimurium [1]): 58
Mutagenicity (Salmonella typhimurium [2]): 71
Mutagenicity (Salmonella typhimurium [3]): 272
Mutagenicity (Salmonella typhimurium [4]): 350
Mutagenicity (Salmonella typhimurium [5]): 176
Mutagenicity (Salmonella typhimurium [6]): 28
Mutagenicity (Salmonella typhimurium [7]): 26
Mutagenicity (Salmonella typhimurium [8]): 39
Mutagenicity (Salmonella typhimurium [9]): 46
Mutagenicity (Salmonella typhimurium [10]): 34
Activity (Salmonella typhimurium [11]): 0.2
Activity (Salmonella typhimurium [12]): 5.6

O[C@H]1C=Cc2c(ccc3c4c5c(cccc5cc23)C=C4)[C@@H]1O
Mutagenicity (Salmonella typhimurium [6]): 36
Mutagenicity (Salmonella typhimurium [13]): 100
Mutagenicity (Salmonella typhimurium [14]): 543
Mutagenicity (Salmonella typhimurium [15]): 335
Mutagenicity (Salmonella typhimurium [16]): 40
Mutagenicity (Salmonella typhimurium [17]): 45
Activity (Salmonella typhimurium [18]): 0.7
Activity (Salmonella typhimurium [19]): 9.4
Mutagenicity (Salmonella typhimurium [20]): 67
Mutagenicity (Salmonella typhimurium [21]): 75
Mutagenicity (Salmonella typhimurium [22]): 43
Mutagenicity (Salmonella typhimurium [23]): 469

O[C@H]1c2ccc3c4c5c(cccc5cc3c2[C@@H]2OC2[C@@H]1O)C=C4 (stereo partly drawn)
Mutagenicity (Salmonella typhimurium [6]): 37
Mutagenicity (Salmonella typhimurium [13]): 86
Mutagenicity (Salmonella typhimurium [14]): 148
Mutagenicity (Salmonella typhimurium [15]): 283
Mutagenicity (Salmonella typhimurium [16]): 53
Mutagenicity (Salmonella typhimurium [17]): 172
Activity (Salmonella typhimurium [18]): 10
Activity (Salmonella typhimurium [19]): 12.9
Mutagenicity (Salmonella typhimurium [20]): 51
Mutagenicity (Salmonella typhimurium [21]): 93
Mutagenicity (Salmonella typhimurium [22]): 186
Mutagenicity (Salmonella typhimurium [23]): 287

C1=Cc2c3ccc4ccccc4c3cc3cccc1c23 [BENZO[J]ACEANTHRYLENE]
Mutagenicity (Salmonella typhimurium [1]): 76
Mutagenicity (Salmonella typhimurium [2]): 103
Mutagenicity (Salmonella typhimurium [3]): 694
Mutagenicity (Salmonella typhimurium [4]): 915
Mutagenicity (Salmonella typhimurium [5]): 429
Mutagenicity (Salmonella typhimurium [6]): 35
Mutagenicity (Salmonella typhimurium [7]): 39
Mutagenicity (Salmonella typhimurium [8]): 32
Mutagenicity (Salmonella typhimurium [9]): 38
Mutagenicity (Salmonella typhimurium [10]): 38
Activity (Salmonella typhimurium [11]): 0.1
Activity (Salmonella typhimurium [12]): 12.9
